Neddylation inh – inhibitors of cullin neddylation, primary screen, biochemical, TR-FRET, uHTS, NAE and Ubc12; AID 651699, 2012; 360,000 tested, 0.58% active; calls only at 25 µM; in the data active means inhibition above about 36%
Target sequence (P61081 whole entry, looked up): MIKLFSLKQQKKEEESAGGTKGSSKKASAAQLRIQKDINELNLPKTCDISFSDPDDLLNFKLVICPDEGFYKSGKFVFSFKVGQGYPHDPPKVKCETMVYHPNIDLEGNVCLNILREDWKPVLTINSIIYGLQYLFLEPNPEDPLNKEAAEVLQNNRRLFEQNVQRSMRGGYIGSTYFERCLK
Target sequence (Q13564 whole entry, looked up): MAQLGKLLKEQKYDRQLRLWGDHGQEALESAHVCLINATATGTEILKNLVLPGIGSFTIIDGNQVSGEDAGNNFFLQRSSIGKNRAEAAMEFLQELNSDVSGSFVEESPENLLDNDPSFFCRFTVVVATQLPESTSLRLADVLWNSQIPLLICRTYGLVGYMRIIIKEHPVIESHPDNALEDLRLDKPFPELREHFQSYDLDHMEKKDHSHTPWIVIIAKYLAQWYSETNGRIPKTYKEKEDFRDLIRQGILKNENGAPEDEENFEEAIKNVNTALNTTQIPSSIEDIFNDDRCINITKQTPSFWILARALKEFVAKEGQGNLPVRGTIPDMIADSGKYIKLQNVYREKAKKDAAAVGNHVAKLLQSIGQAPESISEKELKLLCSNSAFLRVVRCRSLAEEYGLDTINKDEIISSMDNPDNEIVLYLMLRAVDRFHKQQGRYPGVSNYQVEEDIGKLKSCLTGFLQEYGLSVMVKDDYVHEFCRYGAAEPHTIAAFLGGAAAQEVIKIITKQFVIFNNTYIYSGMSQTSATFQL
IMP-1 inh – IMP-1 metallo-beta-lactamase inhibitors, primary screen, biochemical, epi-absorbance readout, Pseudomonas aeruginosa enzyme | inhibition, % at 5.6 µM | AID 1556, 2009 | 290,000 tested, 0.45% active | purified IMP-1, nitrocefin hydrolysis, epi-absorbance fluorescence | metallo-beta-lactamase IMP-1 (Pseudomonas aeruginosa);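 active means inhibition above the mean plus 3 SD of all compounds in the same screening run, cut at about 4.5% in these data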;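 further: 0% = IMP-1 with DMSO and 100% = DMSO wells lacking enzyme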
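System – purified recombinant IMP-1 beta-lactamase · Input – IMP-1 dispensed at 0.2 nM · Timing – 15 min preincubation plus 25 min reaction at 25 °C · Signal – Epi-absorbance fluorescence, 480 nm excitation, 530 nm emission · Measure – percent IMP-1 inhibition derived from blank-referenced optical density · Controls – Enzyme-plus-DMSO low control, enzyme-free DMSO high control · Replication – singlicate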
procasp7 counter – procaspase-7 activators, primary screen, counter-screen for procaspase-3 activator project, biochemical, absorbance, HTS, human. Caspase-7 (Homo sapiens), P55210. recombinant procaspase-7, Ac-DEVD-pNA absorbance 405 nm; D23A/D198A/D206A triple mutant, cannot self-cleave; scale: DMSO 0, 5 µM enzyme 100. activation, % at 8.5 µM. 330,000 tested, 0.093% active. AID 463210, 2010;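 active means percent activation above the screen-wide mean plus 3 SD, cut at about 25% in these data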
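Assay system: Uncleavable procaspase-7 mutant enzyme; Input: 2 µM procaspase-7 mutant as dispensed; Also added: DEVD-pNA substrate; Medium: Zinc-free HEPES pH 7.4 with 300 mM NaCl, 0.01% Triton X-100; Timing: 1 h compound preincubation, 2 h substrate cleavage, 25 °C; Measured by: Epi-absorbance of released pNA at 405 nm, two timepoints.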
proCasp3 act – activators of human procaspase-3 D3A mutant, primary screen, biochemical, absorbance, PC-3 D3A mutant, single concentration | 330,000 tested, 0.11% active | recombinant procaspase-3 D3A, Ac-DEVD-pNA absorbance 405 nm | Caspase-3 (Homo sapiens), P42574 | activation, % at 8.5 µM;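 active means activation above the mean of all tested compounds plus 3 SD, cut at about 21% in these data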;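 further: 0% = DMSO alone and 100% = DMSO wells spiked with extra 5 µM PC-3 D3A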
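material = Procaspase-3 D3A mutant | probe or stimulus = Ac-DEVD-pNA | compound = single dose, 8.5 µM nominal compound, 0.8% DMSO | timing = 1 h preincubation, 2 h reaction | measured by = 405 nm absorbance of p-nitroaniline, reads at 0 and 120 min | benchmarks = DMSO-only low control, 5 µM PC-3 D3A high control | repeats = singlicate, each compound tested once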
PolyA inhibitor – polyadenylation inhibitors in yeast reporter cells, primary screen, luminescence, S. cerevisiae; S. cerevisiae SKY197-pL101 polyadenylation reporter, beta-gal luminescence; efflux-impaired pdr1/pdr3 knockout yeast; score 100 = 6 SD above DMSO; activity score, % at 12 µM; 300,000 tested, 0.02% active; AID 1875, 2009;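 active means lowest replicate activity score at least 50, where 100 means six control SD above control mean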;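 further: yeast exposed to compound for 9 h at 30 °C; higher score means more reporter readthrough which indicates perturbed polyadenylation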
VIM-2 inh – VIM-2 metallo-beta-lactamase inhibitors, primary screen, biochemical, epi-absorbance readout, Pseudomonas aeruginosa enzyme. purified VIM-2, nitrocefin hydrolysis, epi-absorbance fluorescence. inhibition, % at 5.6 µM. 290,000 tested, 0.89% active. AID 1527, 2009;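 active means inhibition above the mean of all tested compounds plus 3 SD, cutoff set per screening run, cut at about 7.5% in these data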;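 further: red hydrolysis product quenches plate fluorescence so inhibitors raise well fluorescence; 0% = enzyme with DMSO and 100% = DMSO without enzyme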
The depositor's hits bear a star; i = inactive; / = no result shown; + = active, no number. A selection: hits, their analogues and other compounds. The true share with any hit is near 1.7%.

SMILES	Neddylation inh	IMP-1 inh	procasp7 counter	proCasp3 act	PolyA inhibitor	VIM-2 inh
O=c1c(O)cccc2cc(O)c(O)c(O)c12	i	7.7*	-35.6	-15.1	0.1	5.3
O=C(O)CCN1C(=O)/C(=C/c2ccc(-c3nc4ccccc4s3)o2)SC1=S	i	-0.2	-6.2	-5.3	-1.5	0.1
COc1ccc2c(Cl)c(C(=O)NC3CCS(=O)(=O)C3)sc2c1 (stereo unspecified)	i	-3.0	-6.1	-1.0	-5.1	-3.9
COc1ccc(CCNC(=O)COC(=O)/C=C/c2cc(OC)ccc2OC)cc1	+	/	-3.3	-8.7	/	/
CCOC(=O)c1cnc2c(Cl)c(Cl)ccc2c1NCCN1CCOCC1	i	-1.7	11.3	-4.6	-8.2	7.7*
Cc1cccn2c(=O)c3cc(C(=O)NCC4CCCO4)c(=N)n(C4CCCC4)c3nc12 (stereo unspecified)	/	-2.5	-10.6	-7.9	9.6	11.0*
Cc1ccccc1-c1cc(C(=O)Nc2nc3c(s2)CCCC3)c2ccccc2n1	i	-2.8	1.0	-1.2	9.8	-1.8
O=C(Nc1ccc(F)cc1)N1CCN(c2ccc3nnc(-c4ccc(F)cc4)n3n2)CC1	i	-2.3	-1.6	-0.7	29.7	3.3
O=C(C[n+]1ccc2ccccc2c1)c1ccc2ccc3ccccc3c2c1	i	/	/	/	/	/
CC(C)(O)c1[nH]c2ccc(C#N)cc2c1C(C)(C)O	/	4.9*	4.0	7.3	10.7	2.5
O=C(NCCNC(=O)c1cc(OCC(F)(F)F)ccc1OCC(F)(F)F)Nc1cccc(C(F)(F)F)c1	i	7.0*	2.6	8.8	9.1	0.5
COCCN(C(=O)COC(=O)c1cc(C)n(-c2ccccc2)c1C)c1c(N)n(Cc2ccccc2)c(=O)[nH]c1=O	i	/	5.4	-8.7	-11.6	/
COc1cccc(CNC(=O)CCS(=O)(=O)c2cccc3nsnc23)c1	i	-2.8	9.4	18.1	5.2	-5.7
OCCN1CCN(c2ncnc3c2sc2nc(N4CCOCC4)c4c(c23)CCC4)CC1	/	0.3	0.7	-1.6	-12.3	9.9*
CCn1c2nc(SCCN3CCOCC3)nnc2c2cc(C)cc(C)c21	i	-3.5	2.9	-4.9	-3.7	12.1*
COc1cc(OC)c(C(=O)COc2ncnc3ccccc23)c(OC)c1	i	-2.2	2.2	2.4	/	-1.4
Cn1cccc1C(=O)NC(=O)COC(=O)c1ccccc1O	i	-2.8	1.7	0.1	-17.7	-2.4
C=CCOc1ccc(CNn2c(C)n[nH]c2=S)cc1OC	i	-0.5	-2.7	0.1	-13.3	-1.3
Cc1cc2c3c(ccc(C)c3n1)N=CN2c1ccccc1	/	-0.3	-7.9	-15.8	0.5	8.4*
COc1ccc(/C=N/NC(=O)c2cc3c(OC)ccc(OC)c3[nH]2)cc1O	+	-1.4	8.2	3.7	-1.7	-3.8
CC(C)OC(=O)c1cc(=O)[nH]c2ccccc12	i	-3.2	0.7	2.4	14.4	-1.1
CCC(C)(C)NC(=O)C(c1cccn1C)N(C(=O)Cn1nnc2ccccc21)c1ccc(NC(C)=O)cc1 (stereo unspecified)	i	-2.1	0.5	3.0	6.3	0.5
NS(=O)(=O)c1ccc(CCNC(=O)CCS(=O)(=O)c2ccc(Br)cc2)cc1	i	7.8*	/	/	-5.7	-0.6
O=C(N/N=C/c1c(O)n(Cc2ccccc2)c(=O)c2ccccc12)c1cccnc1	+	-4.4	-61.1	-59.8	4.5	-3.1
CCOC(=O)C(Sc1ncnc2c1sc1nc(N3CCOCC3)c3c(c12)CCCC3)c1ccccc1 (stereo unspecified)	/	6.2*	/	/	/	-6.2
CN(Cc1ccccc1)c1nc2c(c(=O)[nH]c(=O)n2C)n1CCSc1ncccn1	/	-4.2	/	/	/	-4.3
